Test results from ChEMBL document CHEMBL1144528, “Synthesis of 8-thiabicyclo[3.2.1]octanes and their binding affinity for the dopamine and serotonin transporters” (Bioorg Med Chem, 2007).

Legend:
Transporter = Transporter (Macaca mulatta, UniProt Q7JHP9); experiment: Displacement of [3H]WIN-35428 from DAT in rhesus monkey caudate-putamen; format: tissue-based
Outline: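 Rhesus or cynomolgus caudate-putamen membranes (4 mg original wet weight/mL) in 50 mM Tris·HCl pH 7.4, 100 mM NaCl. Incubated 2 h at 0-4 °C with 0.3 nM [3H]WIN35,428 and a range of drug concentrations. Filtered on 0.1% BSA-soaked glass fibre filters and scintillation counted. Nonspecific binding defined with 30 μM (-)-cocaine. IC50 is the mean of ≥2 experiments in different brains, each in triplicate.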

[1] = target: Sodium-dependent serotonin transporter (Macaca mulatta, UniProt Q9MYX0); experiment: Displacement of [3H]citalopram from SERT in rhesus monkey caudate-putamen; format: tissue-based
Outline: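 Caudate-putamen membranes from rhesus or cynomolgus monkey (4 mg original wet weight/mL) in 50 mM Tris·HCl pH 7.4 with 100 mM NaCl. Incubated with 1 nM [3H]citalopram and a range of test drug concentrations for 2 h at 0-4 °C. Filtered over glass fibre filters pre-soaked in 0.1% polyethyleneimine, then scintillation counted. IC50 is the mean of ≥2 independent experiments in different brains, each in triplicate.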

Macaca mulatta = species on record: Macaca mulatta; experiment: Selectivity for rhesus monkey DAT over rhesus monkey SERT
Outline: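 Ratio of SERT IC50 ([3H]citalopram binding) to DAT IC50 ([3H]WIN35,428 binding), both measured in monkey caudate-putamen membranes.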

Chain of Sodium-dependent serotonin transporter (Q9MYX0 whole entry): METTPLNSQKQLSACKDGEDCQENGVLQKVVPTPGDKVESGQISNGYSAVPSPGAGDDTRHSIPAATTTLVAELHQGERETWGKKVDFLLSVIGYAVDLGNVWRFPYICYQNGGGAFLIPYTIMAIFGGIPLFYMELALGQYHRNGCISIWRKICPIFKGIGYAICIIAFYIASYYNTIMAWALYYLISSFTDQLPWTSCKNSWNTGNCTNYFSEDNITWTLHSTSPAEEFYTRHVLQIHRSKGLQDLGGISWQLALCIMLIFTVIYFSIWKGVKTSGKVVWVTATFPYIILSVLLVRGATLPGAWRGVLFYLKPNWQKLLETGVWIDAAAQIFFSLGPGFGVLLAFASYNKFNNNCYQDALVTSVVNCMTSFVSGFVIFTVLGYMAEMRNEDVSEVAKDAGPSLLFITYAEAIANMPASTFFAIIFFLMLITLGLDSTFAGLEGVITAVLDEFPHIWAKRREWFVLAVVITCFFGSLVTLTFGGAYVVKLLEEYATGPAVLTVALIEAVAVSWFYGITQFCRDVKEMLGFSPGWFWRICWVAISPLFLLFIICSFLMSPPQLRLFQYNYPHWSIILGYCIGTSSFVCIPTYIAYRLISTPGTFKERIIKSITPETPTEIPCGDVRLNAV
Chain of Transporter (Q7JHP9 whole entry): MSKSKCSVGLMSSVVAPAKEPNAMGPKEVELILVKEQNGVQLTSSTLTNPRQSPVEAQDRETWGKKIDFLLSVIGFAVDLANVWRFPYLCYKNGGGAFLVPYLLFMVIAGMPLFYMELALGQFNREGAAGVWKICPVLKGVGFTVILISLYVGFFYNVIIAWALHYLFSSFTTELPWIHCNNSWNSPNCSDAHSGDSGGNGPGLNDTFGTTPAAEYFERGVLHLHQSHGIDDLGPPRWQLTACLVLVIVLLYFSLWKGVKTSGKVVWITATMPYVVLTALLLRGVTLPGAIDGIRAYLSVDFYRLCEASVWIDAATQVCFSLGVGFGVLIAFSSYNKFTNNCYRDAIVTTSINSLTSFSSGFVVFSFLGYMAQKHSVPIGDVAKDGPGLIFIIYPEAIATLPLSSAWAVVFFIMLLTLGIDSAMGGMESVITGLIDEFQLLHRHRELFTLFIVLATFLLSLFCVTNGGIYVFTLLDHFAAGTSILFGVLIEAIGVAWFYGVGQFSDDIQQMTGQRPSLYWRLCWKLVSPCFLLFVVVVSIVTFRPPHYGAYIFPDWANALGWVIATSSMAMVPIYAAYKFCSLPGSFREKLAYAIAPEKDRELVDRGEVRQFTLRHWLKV

| Structure (SMILES) | IC50 (Transporter) | IC50 [1] | Ratio IC50 (Macaca mulatta) |
| --- | --- | --- | --- |
| COC(=O)C1=C(c2ccc(Cl)c(F)c2)CC2CCC1S2 (stereo unspecified) | 10 nM | > 50000 nM | > 5000 |
| COC(=O)[C@@H]1C2CCC(C[C@@H]1c1ccc(F)cc1)S2 (stereo partly specified) | 38 nM | 494 nM | 13 |
| COC(=O)[C@@H]1C2CCC(C[C@@H]1c1ccc(Br)cc1)S2 (stereo partly specified) | 6 nM | 14 nM | 2.3 |
| COC(=O)[C@H]1[C@@H](c2ccc(Cl)c(Cl)c2)CC2CC[C@H]1S2 | 2 nM | 3 nM | 1.5 |
| COC(=O)[C@@H]1C2CCC(C[C@H]1c1ccc(Br)cc1)S2 (stereo partly specified) | 6 nM | 342 nM | 57 |
| COC(=O)[C@@H]1[C@@H]2CCC(C[C@@H]1c1ccc(Cl)c(Cl)c1)S2 | 22 nM | 90 nM | 4 |
| COC(=O)[C@@H]1C2CCC(C[C@H]1c1ccccc1)S2 (stereo partly specified) | 140 nM | > 8000 nM | > 57 |
| COC(=O)[C@@H]1C2CCC(C2)C[C@@H]1c1ccc(Cl)c(Cl)c1 (stereo partly specified) | 9.6 nM | 33 nM | 3.4 |
| COC(=O)C1=C(c2ccc(Cl)c(Cl)c2)CC2CC[C@H]1N2C | 1.2 nM | 867 nM | 723 |
| COC(=O)[C@@H]1C2CCC(C[C@@H]1c1ccc(F)c(F)c1)S2 (stereo partly specified) | 32 nM | 235 nM | 7 |
| COC(=O)[C@@H]1C2CCC(C[C@H]1c1ccc(F)c(Cl)c1)S2 (stereo partly specified) | 7.1 nM | 480 nM | 68 |
| COC(=O)[C@@H]1[C@H]2[C@H](O)CC(C[C@H]1c1ccc(Cl)c(Cl)c1)N2C | 0.76 nM | 1220 nM | 1610 |
| COC(=O)[C@@H]1C2CCC(C[C@@H]1c1ccc(Cl)c(F)c1)[S+]2[O-] (stereo partly specified) | 14 nM | > 4000 nM | > 286 |
| COC(=O)[C@@H]1C2CCC(C[C@H]1c1ccc(F)c(Cl)c1)[S+]2[O-] (stereo partly specified) | 23 nM | > 31000 nM | > 1350 |
| COC(=O)[C@@H]1C2CCC(C[C@H]1c1ccc(Cl)c(F)c1)[S+]2[O-] (stereo partly specified) | 17 nM | > 14000 nM | > 824 |
| COC(=O)[C@@H]1[C@@H]2[C@H](O)CC(C[C@@H]1c1ccc(Cl)c(Cl)c1)N2C | 2690 nM | 139 nM | 0.05 |
| COC(=O)[C@@H]1C2CCC(C2)C[C@H]1c1ccc(Cl)c(Cl)c1 (stereo partly specified) | 13 nM | 166 nM | 13 |
| COC(=O)[C@H]1[C@@H](c2ccc(Cl)c(Cl)c2)CC2CC[C@H]1O2 | 3.3 nM | 4.7 nM | 1.4 |
| COC(=O)[C@@H]1C2CCC(C[C@@H]1c1ccccc1)S2 (stereo partly specified) | 117 nM | > 3000 nM | > 29 |
| COC(=O)[C@@H]1C2CCC(C[C@@H]1c1ccc(I)cc1)S2 (stereo partly specified) | 14 nM | 10 nM | 0.7 |
| COC(=O)C1=C(c2ccccc2)CC2CCC1S2 (stereo unspecified) | 910 nM | > 10000 nM | > 11 |
| COC(=O)C1=C(c2ccc(Cl)c(Cl)c2)CC2C[C@@H](O)[C@H]1N2C | 7.4 nM | 5370 nM |  |
| COC(=O)C1=C(c2ccc3ccccc3c2)CC2CCC1S2 (stereo unspecified) | 8 nM | > 1000 nM | > 163 |
| COC(=O)[C@@H]1C2CCC(C[C@H]1c1ccc(Cl)c(Cl)c1)S2 (stereo partly specified) | 6.9 nM | 99 nM | 14 |
| COC(=O)C1=C(c2ccc(Cl)cc2)CC2CCC1S2 (stereo unspecified) | 13 nM | > 10000 nM | > 770 |
| COC(=O)[C@@H]1[C@H]2CCC(C[C@H]1c1ccc(Cl)c(Cl)c1)O2 | 2.3 nM | 31 nM | 13 |

| Structure (SMILES) | IC50 (Transporter) | IC50 [1] | Ratio IC50 (Macaca mulatta) |
| --- | --- | --- | --- |
| COC(=O)[C@@H]1C2CCC(C[C@@H]1c1ccc3ccccc3c1)S2 (stereo partly specified) | 16 nM | 13 nM | 0.8 |
| COC(=O)C1=C(c2ccc(F)cc2)CC2CCC1S2 (stereo unspecified) | 220 nM | > 30000 nM | > 127 |
| COC(=O)C1=C(c2ccc(Cl)c(Cl)c2)CC2CCC1S2 (stereo unspecified) | 4.5 nM | > 3000 nM | > 800 |
| COC(=O)[C@@H]1[C@@H]2CCC(C[C@H]1c1ccc(Cl)c(Cl)c1)O2 | 56 nM | 2860 nM | 51 |
| COC(=O)[C@@H]1C2CCC(C[C@H]1c1ccc(I)cc1)S2 (stereo partly specified) | 9 nM | 70 nM | 8 |
| COC(=O)[C@@H]1C2CCC(C[C@@H]1c1ccc(Cl)c(Cl)c1)[S+]2[O-] (stereo partly specified) | 5.3 nM | 120 nM | 23 |
| COC(=O)[C@@H]1[C@@H]2[C@H](O)CC(C[C@H]1c1ccc(Cl)c(Cl)c1)N2C | 482 nM | 5300 nM | 11 |
| COC(=O)C1=C(c2ccc(Br)cc2)CC2CCC1S2 (stereo unspecified) | 9.1 nM | > 25000 nM | > 2750 |
| COC(=O)C1=C(c2ccc(Cl)c(Cl)c2)CC2C[C@@H](O)[C@@H]1N2C | 265 nM | 1590 nM |  |
| COC(=O)[C@@H]1C2CCC(C[C@@H]1c1ccc(F)c(Cl)c1)S2 (stereo partly specified) | 6.7 nM | 370 nM | 55 |
| COC(=O)[C@H]1[C@@H](c2ccc(Cl)c(Cl)c2)CC2CC[C@H]1N2C | 1.1 nM | 2.5 nM | 2.2 |
| COC(=O)C1=C(c2ccc(Cl)c(Cl)c2)CC2CC[C@@H]1O2 | 58 nM | 46700 nM | 805 |
| COC(=O)[C@@H]1[C@@H]2CCC(C[C@H]1c1ccc(Cl)c(Cl)c1)S2 | 10 nM | 139 nM | 14 |
| COC(=O)[C@@H]1C2CCC(C[C@@H]1c1ccc(Cl)cc1)S2 (stereo partly specified) | 9.6 nM | 33 nM | 3.4 |
| COC(=O)[C@@H]1[C@@H]2CCC(C[C@@H]1c1ccc(Cl)c(Cl)c1)O2 | 47 nM | 58 nM | 1.2 |
| COC(=O)C1=C(c2ccc(Cl)c(Cl)c2)CC2CC[C@@H]1N2C | 490 nM | 1900 nM | 4 |
| COC(=O)[C@@H]1[C@H]2[C@H](O)CC(C[C@@H]1c1ccc(Cl)c(Cl)c1)N2C | 0.3 nM | 15 nM | 50 |
| COC(=O)[C@@H]1C2CCC(C[C@H]1c1ccc(Cl)cc1)S2 (stereo partly specified) | 11 nM | 1000 nM | > 91 |
| COC(=O)[C@@H]1[C@H]2CCC(C[C@H]1c1ccc(Cl)c(Cl)c1)N2C | 0.4 nM | 27 nM | 68 |
| COC(=O)C1=C(c2ccc(Cl)c(Cl)c2)CC2CCC1O2 (stereo unspecified) | 10 nM | 6000 nM | 600 |
| COC(=O)C1=C(c2ccc(F)c(F)c2)CC2CCC1S2 (stereo unspecified) | 75 nM | > 10000 nM | > 133 |
| COC(=O)C1=C(c2ccc(Cl)c(Cl)c2)CC2CC[C@H]1O2 | 4.6 nM | 2120 nM | 460 |
| COC(=O)C1=C(c2ccc(Cl)c(Cl)c2)CC2CC[C@@H]1S2 | 5 nM | 4000 nM | 800 |
| COC(=O)[C@@H]1[C@H]2CCC(C[C@H]1c1ccc(Cl)c(Cl)c1)S2 | 4.9 nM | 39 nM | 8 |
| COC(=O)[C@@H]1C2CCC(C[C@H]1c1ccc(F)c(F)c1)S2 (stereo partly specified) | 11.3 nM | 1000 nM | 88 |
